# Experimental data gathered from unrelated publications.
# Mode: inhibitor
# EGFR: Epidermal growth factor receptor (EGFR, Homo sapiens, UniProt P00533)
# EGFR L858R/T790M: Epidermal growth factor receptor (EGFR, Homo sapiens, UniProt P00533, L858R/T790M)
SMILES,target,effect on,technique,concentration,inhibition [%]
CN(C)C1CCN(CC#Cc2nn(C3CCCC3)c3nc(NCc4ccccc4)ncc23)C1 (stereo not drawn),EGFR,enzyme activity,FRET,1 µM,7
C=CC(=O)Nc1cc(Nc2nc(N3CCc4sccc4C3)c3cccnc3n2)c(OC)cc1N1CCN(C(C)=O)CC1,EGFR L858R/T790M,enzyme activity,ELISA,0.1 µM,19.4
CC/C(=N\NC(=O)NCc1cccc(O)c1)c1ccc(O)c(C)c1O,"Epidermal growth factor receptor (EGFR, Homo sapiens, UniProt P00533, del746-750)",enzyme activity,,0.1 µM,-0.6
CSc1nc(C)c(-c2ccnc(Nc3ccc(N4CCOCC4)cc3)c2)[nH]1,EGFR,cell-free assay,,10 µM,56.6
C=CC(=O)Nc1cc(Nc2nc(N3CCc4sccc4C3)c3cccnc3n2)c(OC)cc1N1CCSCC1,EGFR L858R/T790M,enzyme activity,ELISA,0.1 µM,23.9
COc1cc(-c2cc(-c3ccc(N4CCNCC4)cc3)cnc2N)cc(OC)c1OC,"Epidermal growth factor receptor (EGFR, Homo sapiens, UniProt P00533, T790M)",enzyme activity,,0.1 µM,2
CS(=O)(=O)Nc1cccc(-c2csc(NC(=O)CSc3nc4nccnc4c(=O)n3CCc3ccccc3)n2)c1,EGFR,enzyme activity,,10 µM,-1
C=C(Cl)C(=O)Nc1cc(Nc2nc(N3CCOCC3)c3sccc3n2)c(OC)cc1N(C)CCN(C)C,EGFR L858R/T790M,enzyme activity,ELISA,0.1 µM,57.8
O=C(CSc1nc2nccnc2c(=O)n1CCc1ccccc1)Nc1nccs1,EGFR,enzyme activity,,10 µM,-2
C=C(Cl)C(=O)Nc1cc(Nc2nc(N3CCSCC3)c3sccc3n2)c(OC)cc1N(C)CCN(C)C,EGFR L858R/T790M,enzyme activity,ELISA,0.1 µM,50.2
CCOc1cc(-c2nncn2C)ccc1Nc1ncc2cc(C)nc(NCC(C)(C)C)c2n1,EGFR,enzyme activity,FRET,1 µM,< 15
COc1cc(N(C)CCN(C)C)c(NC(=O)C=C(C)C)cc1Nc1nc(N2CCc3sccc3C2)c2sccc2n1,EGFR L858R/T790M,enzyme activity,ELISA,0.1 µM,19.5
COc1cc2nccc(Oc3ccc(NC(=O)c4c5n(n(-c6ccc(F)cc6)c4=O)CCCC5)cc3)c2cc1OC,EGFR,enzyme activity,,0.1 µM,-2
COc1cc2ncnc(Nc3ccc(Oc4ccccc4)c(C)c3C)c2cc1OC,"Epidermal growth factor receptor (EGFR, Homo sapiens, UniProt P00533, L861Q)",enzyme activity,,1 µM,86
C=C(Cl)C(=O)Nc1cc(Nc2nc(N3CCc4sccc4C3)c3sccc3n2)c(OC)cc1N(C)CCN(C)C,EGFR L858R/T790M,enzyme activity,ELISA,0.1 µM,90.3
CNCc1ccc(-c2cc(-c3nc(-c4ccc(S(=O)(=O)C(C)C)cc4)cnc3N)on2)cc1,EGFR,enzyme activity,,2 µM,0
COc1cc2ncnc(Nc3ccc(Oc4ccccc4)cc3C)c2cc1OC,"Epidermal growth factor receptor (EGFR, Homo sapiens, UniProt P00533, L858R)",enzyme activity,,1 µM,64
CNc1cccc2cc(C(=O)Nc3ccc(C(=O)O)cc3)c(=O)[nH]c12,EGFR,enzyme activity,,10 µM,-1.7
CCC(=O)Nc1cc(Nc2nc(N3CCc4sccc4C3)c3cccnc3n2)c(OC)cc1N1CCN(CCO)CC1,EGFR L858R/T790M,enzyme activity,ELISA,0.1 µM,30.3
COc1cc2c(Nc3cccc(OCCn4ccnc4[N+](=O)[O-])c3)ncnc2cc1OCCCN1CCOCC1,EGFR,enzyme activity,FRET,1 µM,24
C=CC(=O)Nc1cc(Nc2nccc(Nc3cc(Cl)c(F)cc3C(C)(C)O)n2)c(OC)cc1N1CC[C@@H](N(C)C)C1,EGFR L858R/T790M,enzyme activity,,1 µM,99
CS(=O)(=O)Nc1cc(-c2ccc3ncnc(Nc4ccc(F)c(Cl)c4)c3c2)cnc1Cl,EGFR,enzyme activity,FRET,10 µM,90 to 100
C=CC(=O)Nc1cc(Nc2nc(Nc3cnn(C)c3)c3sccc3n2)c(OC)cc1N(C)CCN(C)C,EGFR L858R/T790M,enzyme activity,ELISA,0.1 µM,6.7
CN1CC(Oc2cnc(C#N)cc2-c2ccn3nc(NC(=O)C4CC4)cc3c2)C1,EGFR,enzyme activity,,1 µM,-1
